From ChEMBL document CHEMBL1136881, “2-(substituted phenyl)amino analogs of 1-methoxyspirobrassinol methyl ether: synthesis and anticancer activity” (Bioorg Med Chem, 2009)
Activity calls are given as the source filed them. The calls are words filed in the database; no cut-off is given here.

Tests used:
A549 = test: Cytotoxicity against human A549 cells after 72 hrs by MTT assay; format: functional, cell-based; conditions: A549, 72 h
Bacillus subtilis = test: Antibacterial activity against Bacillus subtilis CCM 4062 at 20 ug/2.5 ul/6 mm disk after 24 hrs by disk diffusion assay; format: functional, organism-based
How it was run: (§1)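 Inoculum was prepared from an overnight blood-agar culture and adjusted in saline to 1.5 × 10⁸ CFU/ml (0.5 McFarland). It was swabbed evenly onto Mueller–Hinton or Sabouraud agar, and paper disks were applied. Plates were incubated 24 h at 37 °C. The read-out was inhibition-zone diameter around the disk, run alongside clinical antimicrobial reference agents.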

MDA-MB-231 = test: Cytotoxicity against human MDA-MB-231 cells after 72 hrs by MTT assay; format: functional, cell-based; conditions: MDA-MB-231, 72 h
How it was run: (§2)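 MTT microculture assay. Cells were seeded per well at 3 × 10³ (A-549, MCF-7, MDA-MB-231; DMEM), 5 × 10³ (HeLa; RPMI 1640) or 1 × 10⁴ (Jurkat, CEM; RPMI 1640), all with 10% FCS. Final concentrations were 10⁻⁴–10⁻⁶ mol·L⁻¹ (4 levels), for 72 h. MTT was then added for 4 h and SDS for 12 h, and A540 read. IC50 was taken against blank-corrected untreated control.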

CCRF-CEM = test: Cytotoxicity against human CCRF-CEM cells after 72 hrs by MTT assay; format: functional, cell-based; how it was run: as §2
Jurkat = test: Cytotoxicity against human Jurkat cells after 72 hrs by MTT assay; format: functional, cell-based; how it was run: as §2
MCF7 = test: Cytotoxicity against human MCF7 cells after 72 hrs by MTT assay; format: functional, cell-based; conditions: MCF7, 72 h; how it was run: as §2
HeLa = test: Cytotoxicity against human HeLa cells after 72 hrs by MTT assay; format: functional, cell-based
Streptococcus pyogenes = test: Antibacterial activity against Streptococcus pyogenes CCM 4425 at 20 ug/2.5 ul/6 mm disk after 24 hrs by disk diffusion assay; format: functional; how it was run: as §1

Row | SMILES | IC50 (A549) [µM] | Activity (Bacillus subtilis) | IC50 (MDA-MB-231) [µM] | IC50 (CCRF-CEM) [µM] | IC50 (Jurkat) [µM] | IC50 (MCF7) [µM] | IC50 (HeLa) [µM] | diameter of the inhibition zone (DIZ) (Streptococcus pyogenes) [mm]
1 | CON1c2ccccc2[C@@]2(CN=C(SC)S2)[C@H]1Nc1ccc(C(F)(F)F)cc1 (relative stereo) | 46.6 | Active | 31.1 | 54 | 28.4 | 66.8 | 34.9 | 
2 | CON1c2ccccc2[C@@]2(CN=C(SC)S2)[C@H]1Nc1ccc(Br)cc1 (relative stereo) | 35.1 |  | 100 | 28.7 | 33.4 | 34.1 | 81.5 | 
3 | CON1c2ccccc2[C@@]2(CN=C(SC)S2)[C@H]1Nc1ccc([N+](=O)[O-])cc1 (relative stereo) | 30.2 |  | 100 | 54.5 | 100 | 88 | 100 | 
4 | CON1c2ccccc2[C@@]2(CN=C(SC)S2)[C@H]1Nc1ccc(C)cc1 (relative stereo) | 100 |  | 100 | 100 | 33.3 | 100 | 36.8 | 
5 | CON1c2ccccc2[C@@]2(CN=C(SC)S2)[C@@H]1Nc1ccc(Cl)c(Cl)c1 (relative stereo) | 24.7 |  | 35.5 | 100 | 10 | 100 | 15.4 | 
6 | CON1c2ccccc2[C@@]2(CN=C(SC)S2)[C@H]1Oc1ccccc1 (relative stereo) | 100 |  | 100 | 100 | 100 | 100 | 100 | 
7 | CON1c2ccccc2[C@@]2(CN=C(SC)S2)[C@@H]1Nc1ccccc1 (relative stereo) | 100 |  | 62 | 31.8 | 17.8 | 100 | 25.8 | 
8 | CON1c2ccccc2[C@@]2(CN=C(SC)S2)[C@@H]1Nc1ccc(C)c(C)c1 (relative stereo) | 100 |  | 100 | 100 | 10 | 100 | 54.9 | 
9 | CON1c2ccccc2[C@@]2(CN=C(SC)S2)[C@@H]1Nc1ccc(C)cc1 (relative stereo) | 100 |  | 78.7 | 64.7 | 6.6 | 100 | 100 | 
10 | COc1ccc(N[C@H]2N(OC)c3ccccc3[C@@]23CN=C(SC)S3)cc1 (relative stereo) | 100 |  | 64 | 15.5 | 69.4 | 100 | 100 | 
11 | CON1c2ccccc2[C@@]2(CN=C(SC)S2)[C@@H]1Nc1ccc(Cl)cc1 (relative stereo) | 85.9 |  | 100 | 37.4 | 30.7 | 100 | 44.8 | 
12 | CON1c2ccccc2[C@@]2(CN=C(SC)S2)[C@@H]1Nc1ccc(Br)cc1 (single isomer, unassigned) | 100 |  | 100 | 54.8 | 29.3 | 100 | 55.7 | 7
13 | CO[C@@H]1N(OC)c2ccccc2[C@@]12CN=C(SC)S2 (relative stereo) | 100 |  | 100 | 100 | 57.4 | 100 | 53.2 | 
14 | CON1c2ccccc2[C@@]2(CN=C(SC)S2)[C@H]1Nc1ccccc1Cl (relative stereo) | 82 |  | 100 | 75.8 | 43 | 100 | 100 | 
15 | COc1cccc2c1C(=O)c1c(O)c3c(c(O)c1C2=O)C[C@@](O)(C(=O)CO)C[C@@H]3O[C@H]1C[C@H](N)[C@H](O)[C@H](C)O1 [DOXORUBICIN] |  |  | 0.2 | 0.09 | 0.078 | 0.5 |  | 
16 | CON1c2ccccc2[C@@]2(CN=C(SC)S2)[C@@H]1Nc1ccc(C(F)(F)F)cc1 (relative stereo) | 1 | Active | 88 | 74.3 | 41.8 | 100 | 81.9 | 
17 | CON1c2ccccc2[C@@]2(CN=C(SC)S2)[C@H]1Nc1ccc(C)c(C)c1 (relative stereo) | 42.6 |  | 100 | 45.5 | 47.1 | 58 | 23.8 | 
18 | CON1c2ccccc2[C@@]2(CN=C(SC)S2)[C@H]1Nc1ccccc1 (relative stereo) | 100 |  | 100 | 100 | 100 | 100 | 31.9 | 
19 | CON1c2ccccc2[C@@]2(CN=C(SC)S2)[C@@H]1Nc1ccccc1Cl (relative stereo) | 100 |  | 100 | 36 | 29.4 | 100 | 76.8 | 
20 | CN[C@@H]1N(OC)c2ccccc2[C@@]12CN=C(SC)S2 (relative stereo) | 100 |  | 100 | 100 | 100 | 100 | 33.6 | 
21 | CON1c2ccccc2[C@@]2(CN=C(SC)S2)[C@H]1Nc1ccc(Cl)c(Cl)c1 (relative stereo) | 21.1 | Active | 20.7 | 22.6 | 21 | 22.6 | 21.8 | 
22 | COc1cc([C@@H]2c3cc4c(cc3[C@@H](O[C@@H]3O[C@@H]5CO[C@@H](C)O[C@H]5[C@H](O)[C@H]3O)[C@H]3COC(=O)[C@H]23)OCO4)cc(OC)c1O [ETOPOSIDE] | 14.3 |  | 21.2 | 1.1 | 1.2 | 10.9 | 3.9 | 
23 | CO[C@H]1N(OC)c2ccccc2[C@@]12CN=C(SC)S2 (relative stereo) | 100 |  | 100 | 100 | 30.2 | 100 | 48.9 | 
24 | COc1ccc(N[C@@H]2N(OC)c3ccccc3[C@@]23CN=C(SC)S3)cc1 (relative stereo) | 73.9 |  | 100 | 10 | 34.8 | 100 | 81.5 | 
25 | CON1c2ccccc2[C@@]2(CN=C(SC)S2)[C@@H]1Oc1ccccc1 (relative stereo) | 100 |  | 100 | 100 | 100 | 100 | 100 | 
26 | CON1c2ccccc2[C@@]2(CN=C(SC)S2)[C@H]1Nc1ccc(Cl)cc1 (relative stereo) | 22.3 |  | 20.7 | 100 | 100 | 28.5 | 22.3 | 
27 | CON1c2ccccc2[C@@]2(CN=C(SC)S2)[C@@H]1Nc1ccc([N+](=O)[O-])cc1 (relative stereo) | 100 |  | 100 | 100 | 10 | 100 | 50 | 
